The results in this text go back to ChEMBL document CHEMBL3259629, “Discovery and optimization of piperidyl-1,2,3-triazole ureas as potent, selective, and in vivo-active inhibitors of α/β-hydrolase domain containing 6 (ABHD6)” (J Med Chem, 2013).

Activity calls are given as the source filed them. No cut-off for these calls is given here.

The target in assay [1] is T1, Monoacylglycerol lipase ABHD6 (Mus musculus) (UniProt Q8R2Y0).
T1 sequence (whole entry): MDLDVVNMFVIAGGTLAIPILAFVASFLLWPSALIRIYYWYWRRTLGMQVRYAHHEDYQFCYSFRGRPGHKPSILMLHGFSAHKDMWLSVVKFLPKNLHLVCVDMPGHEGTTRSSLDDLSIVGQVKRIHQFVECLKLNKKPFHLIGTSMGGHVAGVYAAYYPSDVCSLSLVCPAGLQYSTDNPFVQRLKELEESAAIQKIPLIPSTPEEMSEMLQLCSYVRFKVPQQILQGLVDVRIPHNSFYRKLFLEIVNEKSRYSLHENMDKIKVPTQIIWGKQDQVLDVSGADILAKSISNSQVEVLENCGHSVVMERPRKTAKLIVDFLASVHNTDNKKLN
Kind of assay: Inhibition of ABHD6 in FP-rhodamine-labelled mouse brain membrane at 10 to 0.0032 uM preincubated for 30 mins followed by FP-rhodamine labelling measured after 30 mins by gel-based competitive ABPP assay. Format: tissue-based. The procedure, abridged:
(§1)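 Mouse brain membrane proteome (1 mg/mL) preincubated with compound for 30 min at 37 °C, then labelled with FP-rhodamine or HT-01 (1 μM final) for 30 min at 37 °C. Quenched in SDS loading buffer, run on 10% SDS-PAGE and scanned for in-gel fluorescence. Bands assigned by gel migration.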

For assay [2], the target named is T2, Fatty-acid amide hydrolase 1 (Mus musculus) (UniProt O08914).
T2 sequence (whole entry): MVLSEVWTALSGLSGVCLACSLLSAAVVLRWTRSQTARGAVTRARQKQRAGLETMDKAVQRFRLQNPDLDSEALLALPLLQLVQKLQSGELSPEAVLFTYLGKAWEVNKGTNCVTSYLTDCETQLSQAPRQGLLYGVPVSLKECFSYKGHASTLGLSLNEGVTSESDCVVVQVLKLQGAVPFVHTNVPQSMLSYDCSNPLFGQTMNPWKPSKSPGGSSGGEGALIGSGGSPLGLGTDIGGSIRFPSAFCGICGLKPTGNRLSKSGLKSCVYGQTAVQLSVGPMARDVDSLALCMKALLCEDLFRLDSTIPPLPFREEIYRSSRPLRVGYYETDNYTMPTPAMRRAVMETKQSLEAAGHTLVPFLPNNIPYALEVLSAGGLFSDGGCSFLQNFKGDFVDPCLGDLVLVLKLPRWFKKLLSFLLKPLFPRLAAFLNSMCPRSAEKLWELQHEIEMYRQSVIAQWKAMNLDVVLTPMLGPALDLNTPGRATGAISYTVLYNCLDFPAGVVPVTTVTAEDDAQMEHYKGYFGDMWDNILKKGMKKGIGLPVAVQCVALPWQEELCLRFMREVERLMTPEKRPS
Put plainly: Inhibition of FAAH in FP-rhodamine-labelled mouse brain membrane at 0.4 to 10 uM preincubated for 30 mins followed by FP-rhodamine labelling measured after 30 mins by gel-based competitive ABPP assay. Format: tissue-based. A digest of the protocol:
as §1

The target in assay [3] is T1, Monoacylglycerol lipase ABHD6 (Mus musculus). Put plainly: Inhibition of ABHD6 in azide-rhodamine-labelled mouse Neuro2a cell membrane at 0.01 to 0.6 uM preincubated for 1 hr followed by azide-rhodamine labelling by SDS-PAGE-based in-gel fluorescence scanning assay. A digest of the protocol:
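Live Neuro2A cells (DMEM, 10% FBS) treated with compound for 1 hr at 37 °C, then lysed. The membrane proteome was conjugated to azide-rhodamine by click chemistry, resolved by SDS-PAGE and scanned for in-gel fluorescence.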

For assay [4] the target is unchanged. Kind of assay: Inhibition of ABHD6 in HT-01-labelled mouse Neuro2a cell membrane at 0.003 to 0.6 uM preincubated for 30 mins followed by HT-01 labelling measured after 30 mins by gel-based competitive ABPP assay. The procedure, abridged: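 Neuro2A membrane proteome (1 mg/mL) preincubated with compound for 30 min at 37 °C, then labelled with HT-01 (1 μM, 30 min, 37 °C). SDS-PAGE and in-gel fluorescence scanning, with activity taken from integrated band intensity.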

For assay [5] the target is unchanged. Kind of assay: Inhibition of ABHD6 in FP-rhodamine-labelled mouse brain membrane at 10 nM preincubated for 30 mins followed by FP-rhodamine labelling measured after 30 mins by gel-based competitive ABPP assay. Format: tissue-based. A digest of the protocol: as §1
Assay [6] has as its target Acyl-protein thioesterase 2 (Mus musculus) (UniProt Q9WTL7). Put plainly: Inhibition of FP-rhodamine-labelled recombinant mouse LYPLA2 at 10 uM preincubated for 30 mins followed by FP-rhodamine labelling measured after 30 mins by gel-based competitive ABPP assay.
The target of assay [7] is Acyl-protein thioesterase 1 (Mus musculus) (UniProt P97823). Put plainly: Inhibition of FP-rhodamine-labelled recombinant mouse LYPLA1 at 1 uM preincubated for 30 mins followed by FP-rhodamine labelling measured after 30 mins by gel-based competitive ABPP assay.
Chain of Acyl-protein thioesterase 1 (Mus musculus) (P97823 whole entry): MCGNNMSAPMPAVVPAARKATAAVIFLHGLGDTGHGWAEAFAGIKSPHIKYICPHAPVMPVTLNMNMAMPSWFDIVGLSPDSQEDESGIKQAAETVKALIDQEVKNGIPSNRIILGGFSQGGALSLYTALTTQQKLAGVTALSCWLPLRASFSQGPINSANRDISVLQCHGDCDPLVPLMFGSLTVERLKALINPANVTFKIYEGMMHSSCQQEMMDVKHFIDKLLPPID
The target in assay [8] is T3, Diacylglycerol lipase-beta (Mus musculus) (UniProt Q91WC9).
T3 sequence (whole entry): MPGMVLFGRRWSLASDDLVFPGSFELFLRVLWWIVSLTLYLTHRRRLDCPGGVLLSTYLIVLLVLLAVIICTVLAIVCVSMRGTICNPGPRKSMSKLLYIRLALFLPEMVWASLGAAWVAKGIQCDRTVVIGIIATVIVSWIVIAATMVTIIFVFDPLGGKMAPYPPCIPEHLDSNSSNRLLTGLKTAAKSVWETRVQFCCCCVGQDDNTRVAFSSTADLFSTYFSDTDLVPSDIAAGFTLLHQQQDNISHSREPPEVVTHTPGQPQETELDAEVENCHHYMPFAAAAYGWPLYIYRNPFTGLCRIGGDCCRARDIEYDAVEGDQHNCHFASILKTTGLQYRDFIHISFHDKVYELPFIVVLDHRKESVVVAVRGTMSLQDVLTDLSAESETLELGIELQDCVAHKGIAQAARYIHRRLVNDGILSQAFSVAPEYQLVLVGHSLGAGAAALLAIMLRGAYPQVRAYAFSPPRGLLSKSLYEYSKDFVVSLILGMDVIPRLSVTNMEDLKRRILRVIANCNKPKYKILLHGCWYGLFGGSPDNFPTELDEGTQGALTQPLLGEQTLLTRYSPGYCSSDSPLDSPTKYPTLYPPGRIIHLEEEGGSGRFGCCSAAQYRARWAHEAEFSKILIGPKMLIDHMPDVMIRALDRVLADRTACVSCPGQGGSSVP
Kind of assay: Inhibition of FP-rhodamine-labelled recombinant mouse DAGLbeta expressed in HEK293T cells at 1 uM preincubated for 30 mins followed by FP-rhodamine labelling measured after 30 mins by gel-based competitive ABPP assay. To be noted: HEK-293T. Format: cell-based. A digest of the protocol: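 Mouse DAGLβ transiently overexpressed in HEK293T. Lysate diluted to 0.3 mg/mL in 50 mM HEPES pH 7.2, 100 mM NaCl, 5 mM CaCl₂, 0.1% Triton X-100, 10% DMSO. Compound preincubated 30 min at 37 °C, then 1 μM probe for 30 min at 37 °C, SDS-PAGE and in-gel fluorescence.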

Assay [9] has as its target T2, Fatty-acid amide hydrolase 1 (Mus musculus). Kind of assay: Inhibition of mouse brain FAAH at 10 uM after 30 mins by FP-rhodamine ABPP-based SDS-PAGE analysis relative to control.
In assay [10] the target is T4, Acylamino-acid-releasing enzyme (Mus musculus) (UniProt Q8R146).
T4 sequence (whole entry): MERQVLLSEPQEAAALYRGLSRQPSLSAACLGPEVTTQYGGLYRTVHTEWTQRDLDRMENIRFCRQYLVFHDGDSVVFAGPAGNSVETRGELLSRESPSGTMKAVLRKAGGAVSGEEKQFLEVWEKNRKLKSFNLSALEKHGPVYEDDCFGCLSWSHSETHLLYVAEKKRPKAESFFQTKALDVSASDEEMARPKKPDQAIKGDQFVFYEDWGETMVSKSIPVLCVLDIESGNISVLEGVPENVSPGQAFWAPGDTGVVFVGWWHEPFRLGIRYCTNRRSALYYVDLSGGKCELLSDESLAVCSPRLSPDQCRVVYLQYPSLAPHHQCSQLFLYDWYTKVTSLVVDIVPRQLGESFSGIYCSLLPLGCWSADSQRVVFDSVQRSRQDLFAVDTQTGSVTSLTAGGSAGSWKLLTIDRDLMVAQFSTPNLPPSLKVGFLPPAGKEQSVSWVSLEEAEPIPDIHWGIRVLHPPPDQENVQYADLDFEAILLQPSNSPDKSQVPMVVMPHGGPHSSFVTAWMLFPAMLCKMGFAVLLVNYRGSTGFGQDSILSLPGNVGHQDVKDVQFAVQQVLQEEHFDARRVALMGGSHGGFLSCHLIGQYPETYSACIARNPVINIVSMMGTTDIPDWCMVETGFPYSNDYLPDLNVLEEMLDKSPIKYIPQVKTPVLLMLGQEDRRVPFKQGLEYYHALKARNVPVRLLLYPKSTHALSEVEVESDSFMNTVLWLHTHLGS
Put plainly: Inhibition of FP-rhodamine-labelled recombinant mouse APEH at 1 uM preincubated for 30 mins followed by FP-rhodamine labelling measured after 30 mins by gel-based competitive ABPP assay.

The target in assay [11] is T1, Monoacylglycerol lipase ABHD6 (Mus musculus). Kind of assay: Inhibition of ABHD6 in FP-rhodamine-labelled mouse brain membrane at 1 nM preincubated for 30 mins followed by FP-rhodamine labelling measured after 30 mins by gel-based competitive ABPP assay. The class given is tissue-based. A digest of the protocol:
as §1

Assay [12] addresses Acyl-protein thioesterase 1 (Mus musculus) (UniProt P97823). Kind of assay: Inhibition of FP-rhodamine-labelled recombinant mouse LYPLA1 at 10 uM preincubated for 30 mins followed by FP-rhodamine labelling measured after 30 mins by gel-based competitive ABPP assay.
In assay [13] the target is Acyl-protein thioesterase 2 (Mus musculus) (UniProt Q9WTL7). Kind of assay: Inhibition of FP-rhodamine-labelled recombinant mouse LYPLA2 at 1 uM preincubated for 30 mins followed by FP-rhodamine labelling measured after 30 mins by gel-based competitive ABPP assay.
Chain of Acyl-protein thioesterase 2 (Mus musculus) (Q9WTL7 whole entry): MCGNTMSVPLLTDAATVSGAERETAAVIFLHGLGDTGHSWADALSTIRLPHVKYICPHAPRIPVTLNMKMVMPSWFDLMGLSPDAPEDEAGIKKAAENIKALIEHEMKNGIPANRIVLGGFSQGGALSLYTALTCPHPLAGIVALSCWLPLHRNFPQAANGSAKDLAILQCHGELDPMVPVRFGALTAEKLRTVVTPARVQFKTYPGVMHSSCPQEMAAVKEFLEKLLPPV
Assay [14] addresses T4, Acylamino-acid-releasing enzyme (Mus musculus). Put plainly: Inhibition of FP-rhodamine-labelled recombinant mouse APEH at 10 uM preincubated for 30 mins followed by FP-rhodamine labelling measured after 30 mins by gel-based competitive ABPP assay.

As to `C#CCOCCCc1ccc(C2CCCCN2C(=O)n2cc(-c3ccc(-c4ccc(OC)cc4)cc3)nn2)cc1` (racemic), the inhibition entry in assay [1], in [2], in assay [3] and in assay [4] was “Active” each time.

Consider `O=C(O)c1cccc(-c2ccc(-c3cn(C(=O)N4CCCCC4c4ccccc4)nn3)cc2)c1` (racemic), for which the inhibition – broadly, the share of the control response that was lost under treatment – in assay [5] came out at 100%; in assay [8], 6%; in [11] it was 36%. Further, the inhibition result in assay [6], in assay [7], in assay [9], in assay [10], in assay [12] and in [13] was “Active” each time. In addition, the inhibition entry in assay [14] is “Active”.
